Test results taken from ChEMBL document CHEMBL4513216, “Probing the Open Global Health Chemical Diversity Library for Multistage-Active Starting Points for Next-Generation Antimalarials” (ACS Infect Dis, 2020).

Experiment: Toxicity liver stage against HepG2, at 10uM
Format: cell-based
Set-up: test concentration 10 uM, cell line HepG2-A16-CD81EGFP
Conditions: human, HepG2-A16-CD81EGFP cells; read-out: INHIBITION
Summary of the method: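 Uninfected HepG2-A16-CD81EGFP cells, 3 × 10^3 per well, 1536-well, plated on prespotted compound at 10 μM final, parasite-free screening media added to match infected plates; puromycin 10 μM positive, DMSO 0.5% negative; run in parallel with 48 h PbLuc assay at 37 °C, 5% CO2; viability by CellTiter-Glo luminescence, normalized to controls.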

SMILES	cytotoxicity at 10 µM [%]
CNC(=O)Nc1cc(-c2ccccc2C)nn1CCO	7
O[C@H]1CC[C@@H](Cc2cc(-c3ccc(F)cc3)on2)O[C@@H]1CNCC1CC1	-6.4
O=S(=O)(NC[C@H]1C[C@@H]2CCN1C[C@@H]2CN1CCCCC1)c1ccccc1	-4.32
CC1CN(c2ncccc2C(=O)Nc2cccc3c2CCCC3)CCN1 (stereo not drawn)	4.65
Cc1cccc(NC(=O)N2CCn3cnc(COCC4CC4)c3C2)c1	3.83
CC(=O)N1CCC2(C1)c1ccccc1S(=O)(=O)N2CCC(C)C (stereo not drawn)	-9.11
Cc1nc(CN2C(=O)C[C@@H]3[C@@H]2CCN3S(=O)(=O)C2CC2)cs1	-124
COCC1CC2(CCN(C(=O)c3ccc(F)cc3C)CC2)CO1 (stereo not drawn)	-108
O=C1CC(c2cccs2)Cc2nc(O)c(C(=O)N3CCCC3)cc21 (stereo not drawn)	-3.96
Cn1nc(CNC(=O)C2COc3ccccc3O2)cc1C1CC1 (stereo not drawn)	7.52
Cc1cc(OCc2ccc(C(=O)O)s2)ccc1Cl	12.2
O=C(NC1CCCCC1)c1nnc2ccc(N3CCOCC3)cc2n1	5.97
CC(=O)Oc1ccnc(C(F)(F)F)c1C(C)=O	-11.4
O=C(c1cc(-c2cccs2)cs1)N1CCSCC1	10.4
O=C(Nc1ccc2c(c1)OCCO2)c1ccc(=O)[nH]n1	18.1
Fc1ccc2[nH]c3c(c2c1)CCN1C(c2ccncc2)N2CCC31CC2 (stereo not drawn)	4.67
Cc1nccnc1C1CCN(C2CCCC2O)CC1 (stereo not drawn)	-1.35
CCN1CCCC1CNCc1cc2ccccc2[nH]c1=O (stereo not drawn)	1.78
Cc1ccc(=O)n(CC2(O)CCN(Cc3ccoc3)CC2)n1	-24.2
Cc1nc(CC(=O)N2CCN(C)CC2c2ccccc2)cs1 (stereo not drawn)	3.49
COCCNC(=O)N1CCN(C(C)C(=O)NC2CCCC2)CC1 (stereo not drawn)	1.16
CCCC1CCCN(C(=O)CNC(=O)c2ccoc2C)CC1 (stereo not drawn)	4
CC(NCCCn1ccnc1)c1ccc(N2CCOC2=O)cc1 (stereo not drawn)	-8.48

SMILES	cytotoxicity at 10 µM [%]
CNS(=O)(=O)c1cc(C(=O)NC2COc3ccccc3C2)ccc1OC (stereo not drawn)	18.9
Cc1c(NCCO)cccc1OC1CCCC1	3.1
CCOC(=O)C1(O)CCN(C(=O)Nc2ccc(CC)cc2)CC1	-130
Cc1nc2n(n1)CC(Nc1nc(C(F)(F)F)nc3ccccc13)CC2 (stereo not drawn)	-0.978
CCN(CC)S(=O)(=O)CC(=O)Nc1ccsc1	-2.77
COC(=O)[C@@H]1C[C@@H](O)CN1Cc1ccn(-c2ccc(F)cc2)n1	-5.17
O=C(Cc1cccs1)N1CCOCC1c1ccccc1 (stereo not drawn)	-6.73
O=C1CCN(C(=O)NCC(c2ccccc2)c2ccccc2)CCN1	-1.44
CC(C)NC(=O)N1CCC[C@H]1C(=O)NCCCc1cccc(F)c1	4.27
NC(=O)CCC1CCCN(c2ccc3ccc(F)cc3n2)C1 (stereo not drawn)	-0.386
CCc1[nH]nc(NC(=O)c2ccc(Cl)cn2)c1C	-9.69
O=C(NC1CC1)C(c1ccccc1)N1CCN(Cc2ccc(Cl)s2)CC1 (stereo not drawn)	4.46
CN1CCN(C(=O)c2cc(C#N)cn2C)c2ccccc2C1	5.45
Cc1nc2n(n1)CC(NCc1nc3ccccc3o1)CC2 (stereo not drawn)	-0.608
CC(NC(=O)Nc1ccncc1)c1ccc2c(c1)CC(=O)N2 (stereo not drawn)	-5.76
CCC(C)NC(=O)c1ccc(CNC(=O)CCC(C)C)cc1 (stereo not drawn)	2.27
CC(C)(C)OC(=O)NCC1CCN(C(=O)c2ccc(F)cc2F)C1 (stereo not drawn)	11.5
NC(=O)CN1CCC(NC2CCCCc3ccccc32)CC1 (stereo not drawn)	-7.86
CCC(C)(C)NCc1nc(C(C)(C)NC(=O)OC(C)(C)C)no1	2.35
Cc1noc(CN(C)CC2CCN(CCO)CC2)n1	5.82
Cc1cc(NC(=O)CN2CCc3nn(C)c(=O)cc3C2)no1	-5.04
CCCC(C(=O)NC1CCN(S(C)(=O)=O)CC1)c1ccccc1 (stereo not drawn)	-1.38
COCCNC(=O)Nc1ccn(-c2cccc(C(F)(F)F)c2)n1	-1.94

SMILES	cytotoxicity at 10 µM [%]
CN(CCOc1ccc(Br)cc1)Cc1cscn1	5.25
CS(=O)(=O)CCCSCc1ccc(Br)c(F)c1	4.64
COc1ccccc1-c1cc(NC(=O)CC2CCS(=O)(=O)C2)[nH]n1 (stereo not drawn)	-113
O=C1N(CC2CC2)C2(CCSCC2)NC12CCCC2	-150
Cc1ccc(CNCc2cccc3cccnc23)c(OC2CCOC2)c1 (stereo not drawn)	1.42
CC(c1ccco1)N(C(=O)c1cc2c([nH]c1=O)CCCC2=O)C1CC1 (stereo not drawn)	-3.21
CCC(C)n1cnc(S(=O)(=O)N(C)C)c1 (stereo not drawn)	-7.07
Cc1nc(NC(=O)CCOCC(F)(F)F)ccc1Br	6.27
CCC1CN(C(=O)c2cnc(-c3ccccc3)s2)CCO1 (stereo not drawn)	-2.63
COc1ccc(C(=O)Nc2ccc3c(c2)C(=O)NC3)cc1Br	3.53
Cc1noc(C)c1CS(=O)(=O)CC(=O)N1c2ccccc2CC1C (stereo not drawn)	3.53
Cc1nc(C2(NCc3c(C)nn(C)c3N3CCOCC3)CCC2)no1	4.98
Cc1cc(CS(=O)(=O)NC2CCCCC2)on1	2.92
COc1ccc(C2CCCN2C(=O)c2ccnc(NC3CC3)c2)cc1 (stereo not drawn)	3.07
CC(NCc1ccc(OCc2nccn2C)cc1)c1cccnc1 (stereo not drawn)	-4.47
CNC(=O)NC(=O)CCN1CCOC(c2ccc(Br)cc2)C1 (stereo not drawn)	-2.42
Cc1nn(C)cc1C(=O)N1CCC(CSc2ccccc2)C1 (stereo not drawn)	2.84
CN(CC(O)C1CC1)C(=O)Nc1ccc(F)c(-n2cccc2)c1 (stereo not drawn)	2.2
CCN1CCCC1CN(CCN(C)C)S(=O)(=O)c1cccc(C#N)c1 (stereo not drawn)	-12.1
CCN1CCC(CC(=O)NCC(O)c2ccc3ccccc3c2)CC1 (stereo not drawn)	-5.26
COc1ccc(-c2cc(C3CC3)c(C#N)c(N)n2)cc1F	-2.84
O=C1CCCN1C1CCCN(CCn2cc(Cl)cn2)C1 (stereo not drawn)	-0.626
COc1ccc2ncn(Cc3ncc[nH]3)c(=O)c2c1	-11

SMILES	cytotoxicity at 10 µM [%]
CCn1ncnc1C(C)Nc1cc(C2CCNCC2)nc(C)n1 (stereo not drawn)	-6.77
Cc1ccc(-c2noc(C(O)CC(C)C)n2)nn1 (stereo not drawn)	-7.72
CC(C)(NC(=O)c1coc(COc2cccc(F)c2)n1)C(N)=O	-136
CCOCCC(=O)NCC1COc2c(cccc2OC)C1 (stereo not drawn)	-142
CNC(=O)c1nc(CN2CCOC(Cc3ccc(F)cc3)C2)no1 (stereo not drawn)	-2.28
Cn1cc(C(=O)N2CC[C@@]3(O)CCN(C(=O)C4CCC4)C[C@H]3C2)cn1	-140
CCc1nc(C)c([C@H]2CN(C)C[C@@H]2C(=O)Nc2ccc(OC)nc2)[nH]1	-3.59
Cc1ccc2nc(CN(C)Cc3[nH]nc4c3CCC4)[nH]c2c1C	2.74
COc1cc2[nH]c(=O)c(CN3CCCC3C)cc2c(OC)c1OC (stereo not drawn)	-7.74
CN(C)c1ncc2c(n1)CCCC2NC(=O)C1CC1 (stereo not drawn)	4.07
CCc1ncc2c(n1)CN(c1cc(NCCO)nc(N)n1)C2	-4.49
CC(C)c1cc(C(=O)N2CCN(c3cccc(C(=O)O)c3)CC2)n(C)n1	-2.95
Cc1ccccc1C(CNc1ncnc2c1CCNCC2)N(C)C (stereo not drawn)	21.5
Cc1cc(CN2CCC(CNC(=O)C3(c4ccccc4)CC3)C2)[nH]n1 (stereo not drawn)	-145
Cc1cc2ccccc2n1CCC(=O)N1CCCC(O)(CN(C)C)CC1 (stereo not drawn)	-1.88
Cc1nc(NCCC23CCCN2CCC3)cc(C2CCCNC2)n1 (stereo not drawn)	7.98
CSCCC(=O)NCc1cc2n(n1)CCN(C(=O)N(C)C)C2	-5.77
CCCc1nc(C(=O)N(C)Cc2cc(CC)no2)cs1	6.75
CC(C)Nc1ncc(CN2C[C@@H](CN3CCC(O)CC3)[C@@H](CO)C2)cn1	18.5
Cc1ccc(NC2CCN(C(=O)CCc3ccsc3)CC2)nn1	4.3
CCOCC(O)CN1CCN(C(=O)c2cc(C)ccc2F)CC1 (stereo not drawn)	5.71
CC(Cn1cccn1)NCc1nc(-c2ccccn2)no1 (stereo not drawn)	-5.17
COCc1nc(C(=O)NS(=O)(=O)c2ccc(Cl)cc2F)cs1	8.13

SMILES	cytotoxicity at 10 µM [%]
O=C(c1cccnc1N1CCOCC1)N1CCCC(n2cccn2)C1 (stereo not drawn)	0.985
Cn1c(NCC(O)c2ccc(F)cc2)c(C#N)c(=O)n(C)c1=O (stereo not drawn)	-7.57
Cc1ncccc1CNCC1CCN(CCO)CC1	-22.5
Cc1nc(CN(C)C2CCN(CCCc3ccccc3)C2)no1 (stereo not drawn)	-16.1
Cc1cnn(CC2CCCN2C(=O)c2c(F)cccc2Cl)c1 (stereo not drawn)	-29.1
Cc1cnn(CC2CCCCN2Cc2nccn2CC(F)(F)F)c1 (stereo not drawn)	-13.7
CC(C)c1ccc(C(O)CN2CCN(Cc3nccn3C)CC2)cc1 (stereo not drawn)	-38.3
Cc1nccc(C(=O)N2CCOC(c3nc(C(C)C)n[nH]3)C2)n1 (stereo not drawn)	-15.7
Cc1oc(C)c(C(=O)N2CCN(Cc3cscn3)CC2)c1C	-10.6
Cc1csc(CNC(=O)N(C)Cc2ccc3c(c2)OCCO3)n1	5.38
CCOc1ccccc1-c1noc(CN2CCN(CCOC)CC2)n1	-4.9
CCC(O)CN(CC(=O)NC(=O)NC1CC1)c1ccccc1 (stereo not drawn)	-2.48
O=C(CSc1ccc(F)cc1)NS(=O)(=O)c1ccc2c(c1)OCCO2	-29.1
CC(C)(C)c1ncc(C(=O)NCCNC(=O)c2ccccc2)s1	-8.08
CCc1nc(CN2CCCC(NCc3nnc(C4CC4)o3)C2)no1 (stereo not drawn)	-5.73
CN1C[C@@H]2CN(Cc3ccsc3)CCC[C@]2(C(=O)O)C1	-141
CCN1CCc2[nH]nc(C(=O)N3CCCC3C)c2C1 (stereo not drawn)	-4.9
Cc1cccnc1N1CC2(CCN(Cc3cccnc3)C2)C1	-8.13
CCS(=O)(=O)N1CCC2(CC1)CCn1c(-c3cnn(C)c3)cnc12	-138
O=c1c(=CS(=O)(=O)Nc2ccccc2)[nH]c(=O)n2cccc12	0.458
O=C(C1CCOCC1)N1C[C@@H]2CC[C@H]1CN(C1Cc3ccccc3C1)C2	-0.317
